# Test results taken from ChEMBL document CHEMBL1122861, “Synthesis and activity profiles of novel cyclic opioid peptide monomers and dimers” (J Med Chem, 1985).
# Where a SMILES comes first, the peptide text is derived from it. Bridges are numbered along the chain shown (N, C = ends). [ ]: non-standard residue; d: D form. Orn = NCCC[C@H](N)C(=O)O
# Columns and labels:
# [1] = molecular target: Delta-type opioid receptor (Rattus norvegicus, UniProt P33533); test: Displacement of [3H]DSLET from Opioid receptor delta 1 from rat brain homogenate; format: tissue-based
# Chain of Delta-type opioid receptor (P33533 whole entry): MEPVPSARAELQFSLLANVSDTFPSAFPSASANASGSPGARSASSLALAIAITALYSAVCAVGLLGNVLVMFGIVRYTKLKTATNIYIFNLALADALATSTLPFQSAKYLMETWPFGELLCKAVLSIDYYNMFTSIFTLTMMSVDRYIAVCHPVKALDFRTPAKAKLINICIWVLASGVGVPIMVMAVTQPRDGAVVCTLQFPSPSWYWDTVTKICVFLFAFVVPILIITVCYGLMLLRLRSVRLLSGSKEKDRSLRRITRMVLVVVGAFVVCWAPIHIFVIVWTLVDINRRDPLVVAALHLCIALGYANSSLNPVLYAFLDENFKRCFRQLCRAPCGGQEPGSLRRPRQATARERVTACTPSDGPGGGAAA
# Cavia porcellus [2] = species on record: Cavia porcellus; test: Tested for inhibition of electrically evoked contractions of the guinea pig ileum(GPI).; format: functional
# In short: (§1)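 Isolated tissue bioassay, electrically evoked contractions; inhibition measured. A log dose–response curve with [Leu5]enkephalin as standard was run on each ileum or vas preparation. Test-peptide IC50 values were normalized against that standard by a published procedure. Mean of three determinations ±SEM.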
# Mus musculus = species on record: Mus musculus; test: Tested for inhibition of electrically evoked contractions of the mouse vas deferens(MVD).; format: functional; in short: as §1
# Mu-type opioid receptor = Mu-type opioid receptor (Rattus norvegicus, UniProt P33535); test: Evaluated for its ability to displace [3H]DAGO binding to Opioid receptor mu 1 from rat brain homogenate; format: tissue-based
# Chain of Mu-type opioid receptor (P33535 whole entry): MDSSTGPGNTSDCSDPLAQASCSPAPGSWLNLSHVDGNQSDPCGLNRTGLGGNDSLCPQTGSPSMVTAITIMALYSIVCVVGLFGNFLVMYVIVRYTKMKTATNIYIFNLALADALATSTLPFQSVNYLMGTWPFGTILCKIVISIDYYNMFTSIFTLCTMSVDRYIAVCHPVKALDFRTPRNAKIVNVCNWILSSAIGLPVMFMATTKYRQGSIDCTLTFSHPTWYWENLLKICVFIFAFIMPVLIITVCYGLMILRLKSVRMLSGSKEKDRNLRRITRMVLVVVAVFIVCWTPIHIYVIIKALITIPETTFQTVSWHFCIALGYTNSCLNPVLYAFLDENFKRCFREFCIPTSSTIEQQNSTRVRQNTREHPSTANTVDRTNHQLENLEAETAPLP
# Cavia porcellus [3] = species on record: Cavia porcellus; test: Tested for sensitivity to naloxone in the guinea pig ileum assay.; format: functional
# In short: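 Electrically stimulated guinea pig ileum. IC50 was determined with and without a fixed 5 nM naloxone. Ke for naloxone as antagonist was derived from the ratio of those IC50 values.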
Structure (SMILES),Ki [1] [µM],IC50 (Cavia porcellus [2]) [µM],IC50 (Mus musculus) [µM],Ki (Mu-type opioid receptor) [µM],Ke (Cavia porcellus [3]) [nM]
NC(=O)[C@@H]1CCC(=O)NCCCC[C@@H](NC(=O)[C@@H](N)Cc2ccc(O)cc2)C(=O)N[C@@H](Cc2ccccc2)C(=O)N1 [listing 1 of 2 here],0.00436,0.00293,0.00521,0.00143,
NC(=O)[C@@H]1CCC(=O)NCCCC[C@@H](NC(=O)[C@@H](N)Cc2ccc(O)cc2)C(=O)N[C@@H](Cc2ccccc2)C(=O)N1 [listing 2 of 2 here],,,,,1.8
CC(C)C[C@@H]1NC(=O)[C@H](NC(=O)[C@@H](N)Cc2ccc(O)cc2)CCCNC(=O)C[C@@H](C(N)=O)NC1=O,8.16,5.41,40.4,6.8,
NC(=O)[C@@H]1CCCCNC(=O)CC[C@@H](NC(=O)[C@@H](N)Cc2ccc(O)cc2)C(=O)N[C@@H](Cc2ccccc2)C(=O)N1 [listing 1 of 2 here],0.0493,0.00799,0.101,0.000994,
NC(=O)[C@@H]1CCCCNC(=O)CC[C@@H](NC(=O)[C@@H](N)Cc2ccc(O)cc2)C(=O)N[C@@H](Cc2ccccc2)C(=O)N1 [listing 2 of 2 here],,,,,0.81
NC(=O)[C@@H]1CCCNC(=O)C[C@@H](NC(=O)[C@@H](N)Cc2ccc(O)cc2)C(=O)N[C@@H](Cc2ccccc2)C(=O)N[C@H](C(N)=O)CCCNC(=O)C[C@@H](NC(=O)[C@@H](N)Cc2ccc(O)cc2)C(=O)N[C@@H](Cc2ccccc2)C(=O)N1 [listing 1 of 2 here],0.129,1.16,0.579,0.0859,
NC(=O)[C@@H]1CCCNC(=O)C[C@@H](NC(=O)[C@@H](N)Cc2ccc(O)cc2)C(=O)N[C@@H](Cc2ccccc2)C(=O)N[C@H](C(N)=O)CCCNC(=O)C[C@@H](NC(=O)[C@@H](N)Cc2ccc(O)cc2)C(=O)N[C@@H](Cc2ccccc2)C(=O)N1 [listing 2 of 2 here],,,,,1.62
NC(=O)[C@@H]1CC(=O)NCCC[C@@H](NC(=O)[C@@H](N)Cc2ccc(O)cc2)C(=O)N[C@@H](Cc2ccccc2)C(=O)N[C@H](C(N)=O)CC(=O)NCCC[C@@H](NC(=O)[C@@H](N)Cc2ccc(O)cc2)C(=O)N[C@@H](Cc2ccccc2)C(=O)N1 [listing 1 of 2 here],0.0422,0.111,0.0991,0.0256,
NC(=O)[C@@H]1CC(=O)NCCC[C@@H](NC(=O)[C@@H](N)Cc2ccc(O)cc2)C(=O)N[C@@H](Cc2ccccc2)C(=O)N[C@H](C(N)=O)CC(=O)NCCC[C@@H](NC(=O)[C@@H](N)Cc2ccc(O)cc2)C(=O)N[C@@H](Cc2ccccc2)C(=O)N1 [listing 2 of 2 here],,,,,1.36
NC(=O)[C@@H]1CCC(=O)NCCC[C@@H](NC(=O)[C@@H](N)Cc2ccc(O)cc2)C(=O)NCC(=O)N1,4.99,8.75,> 40,1.76,
NC(=O)[C@@H]1CCCNC(=O)C[C@@H](NC(=O)[C@@H](N)Cc2ccc(O)cc2)C(=O)N[C@@H](Cc2ccccc2)C(=O)N1 (H-Y[dD]F[Orn]-NH2; lactam 2-4) [listing 1 of 2 here],,0.522,8.57,,
NC(=O)[C@@H]1CCCNC(=O)C[C@@H](NC(=O)[C@@H](N)Cc2ccc(O)cc2)C(=O)N[C@@H](Cc2ccccc2)C(=O)N1 (H-Y[dD]F[Orn]-NH2; lactam 2-4) [listing 2 of 2 here],,,,,1.28
